Assay results from ChEMBL document CHEMBL1949521, “Discovery of CC-930, an orally active anti-fibrotic JNK inhibitor” (Bioorg Med Chem Lett, 2012).
Converted amounts (≈) assume the structure as drawn. The source made the active and inactive calls. The rule behind the calls is not given here.

What was measured:
[1] = molecular target: Mitogen-activated protein kinase 14 (Homo sapiens, UniProt Q16539); test: Inhibition of p38alpha using myelin basic protein as substrate preincubated for 15 mins prior ATP addition measured after 60 mins by scintillation counting
[2] = molecular target: Mitogen-activated protein kinase 8 (Homo sapiens, UniProt P45983); test: Inhibition of hexa-His-tagged JNK1 expressed in baculoviral system using GST-tagged c-Jun as substrate preincubated for 15 mins prior ATP addition measured after 60 mins by scintillation counting
[3] = molecular target: c-Jun N-terminal kinase, JNK (Homo sapiens, UniProt P45983+P53779+P45984); test: Inhibition of JNK-mediated GST tagged c-Jun phosphorylation in human Jurkat T cells compound treated for 30 mins prior anisomycin stimulation measured after 40 mins by fluorescence spectrophotometry; format: cell-based
[4] = Oral bioavailability in cynomolgus monkey at 10 mg/kg; format: ADME, organism-based, Macaca fascicularis; conditions: in vivo
Outline: (§1)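 Oral dose of 10 mg/kg given as a suspension in aqueous 0.5% CMC/0.25% Tween 80. Plasma AUC, Cmax and Tmax were taken from the oral arm. Bioavailability was derived against the intravenous arm in the same species.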

[5] = (§2) Oral bioavailability in dog at 10 mg/kg; format: ADME, organism-based, Canis lupus familiaris; conditions: in vivo; outline: as §1
[6] = Cmax in rat at 10 mg/kg, po; format: ADME, organism-based; design: dose 10 mg/kg, route oral; conditions: in vivo; outline: as §1
[7] = Volume of distribution at steady state in dog at 1 mg/kg, iv; format: ADME, organism-based, Canis lupus familiaris; design: dose 1 mg/kg, route intravenous; conditions: in vivo, read-out: Vdss
[8] = Oral bioavailability in rat at 10 mg/kg; format: ADME, organism-based; conditions: in vivo; outline: as §1
[9] = Volume of distribution at steady state in rat at 2 mg/kg, iv; format: ADME, organism-based; design: dose 2 mg/kg, route intravenous; conditions: in vivo, read-out: Vdss
Outline: (§3)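 Rats dosed intravenously at 2 mg/kg in a solution of 5% DMA and 30% PEG 400.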

[10] = Volume of distribution at steady state in cynomolgus monkey at 1 mg/kg, iv; format: ADME, organism-based, Macaca fascicularis; design: dose 1 mg/kg, route intravenous; conditions: in vivo, read-out: Vdss
Outline: (§4)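 Intravenous dose of 1 mg/kg given to monkeys in a solution of 5% DMA and 95% isotonic citrate buffer (50 mM, pH 5.0).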

[11] = Tmax in rat at 10 mg/kg, po; format: ADME, organism-based; design: dose 10 mg/kg, route oral; conditions: in vivo; outline: as §1
[12] = molecular target: Mitogen-activated protein kinase 10 (Homo sapiens, UniProt P53779); test: Inhibition of hexa-His-tagged JNK3 expressed in baculoviral system using GST-tagged cJun as substrate preincubated for 15 mins prior ATP addition measured after 60 mins by scintillation counting
[13] = molecular target: Mitogen-activated protein kinase 9 (Homo sapiens, UniProt P45984); test: Inhibition of hexa-His-tagged JNK2 expressed in baculoviral system using GST-tagged cJun as substrate preincubated for 15 mins prior ATP addition measured after 60 mins by scintillation counting
[14] = Mean residence time in dog at 1 mg/kg, iv; format: ADME, organism-based, Canis lupus familiaris; design: dose 1 mg/kg, route intravenous; conditions: in vivo
[15] = Cmax in cynomolgus monkey at 10 mg/kg, po; format: ADME, organism-based, Macaca fascicularis; design: dose 10 mg/kg, route oral; conditions: in vivo; outline: as §1
[16] = Mean residence time in rat at 2 mg/kg, iv; format: ADME, organism-based; design: dose 2 mg/kg, route intravenous; conditions: in vivo; outline: as §3
[17] = AUC in rat at 2 mg/kg, iv; format: ADME, organism-based; design: dose 2 mg/kg, route intravenous; conditions: plasma; outline: as §3
[18] = Mean residence time in cynomolgus monkey at 1 mg/kg, iv; format: ADME, organism-based, Macaca fascicularis; design: dose 1 mg/kg, route intravenous; conditions: in vivo; outline: as §4
[19] = Clearance in cynomolgus monkey at 1 mg/kg, iv; format: ADME, organism-based, Macaca fascicularis; design: dose 1 mg/kg, route intravenous; conditions: in vivo; outline: as §4
[20] = Clearance in dog at 1 mg/kg, iv; format: ADME, organism-based, Canis lupus familiaris; design: dose 1 mg/kg, route intravenous; conditions: in vivo
[21] = Tmax in cynomolgus monkey at 10 mg/kg, po; format: ADME, organism-based, Macaca fascicularis; design: dose 10 mg/kg, route oral; conditions: in vivo; outline: as §1
[22] = Clearance in rat at 2 mg/kg, iv; format: ADME, organism-based; design: dose 2 mg/kg, route intravenous; conditions: in vivo; outline: as §3
[23] = AUC in cynomolgus monkey at 10 mg/kg, po; format: ADME, organism-based, Macaca fascicularis; design: dose 10 mg/kg, route oral; conditions: plasma; outline: as §1
[24] = Tmax in dog at 10 mg/kg, po; format: ADME, organism-based, Canis lupus familiaris; design: dose 10 mg/kg, route oral; conditions: in vivo; outline: as §1
[25] = AUC in cynomolgus monkey at 1 mg/kg, iv; format: ADME, organism-based, Macaca fascicularis; design: dose 1 mg/kg, route intravenous; conditions: plasma; outline: as §4
[26] = (§5) AUC in dog at 10 mg/kg, po; format: ADME, organism-based, Canis lupus familiaris, Plasma; design: dose 10 mg/kg, route oral; conditions: plasma; outline: as §1
[27] = Oral bioavailability in rat; format: ADME, organism-based; conditions: in vivo
[28] = (§6) AUC in dog at 1 mg/kg, iv; format: ADME, organism-based, Canis lupus familiaris, Plasma; design: dose 1 mg/kg, route intravenous; conditions: plasma
[29] = Cmax in dog at 10 mg/kg, po; format: ADME, organism-based, Canis lupus familiaris; design: dose 10 mg/kg, route oral; conditions: in vivo; outline: as §1
[30] = AUC in rat at 10 mg/kg, po; format: ADME, organism-based; design: dose 10 mg/kg, route oral; conditions: plasma; outline: as §1
[31] = system: Mus musculus; test: Antifibrotic activity in bleomycin-induced C57B1/6 mouse model assessed as inhibition of lymphocytes in bronchoalveolar lavage at 25 to 150 mg/kg, po bid administered 2 hrs prior bleomycin induction for 13 days; format: functional, organism-based; conditions: Lung
Outline: (§7)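 Mice received oral doses prophylactically at 25, 50, 100 and 150 mg/kg before bleomycin instillation, then twice daily for 13 days. White blood cells, monocytes and lymphocytes were counted in bronchoalveolar lavage, and lung fibrosis was scored, each against a vehicle control.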

[32] = system: Canis familiaris; test: as §2; format: ADME, organism-based, Canis lupus familiaris; conditions: in vivo; outline: as §1
[33] = system: Rattus norvegicus; test: Antiinflammatory activity in CD rat assessed as inhibition of LPS-stimulated TNFalpha production at 10 mg/kg, po administered 1 hr prior LPS challenge measured after 90 mins by ELISA; format: functional
Outline: (§8)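 Acute PK-PD model in rats: compound given by oral gavage at 10 or 30 mg/kg, then lipopolysaccharide injected, and plasma TNF-alpha release measured.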

[34] = system: Salmonella typhimurium; test: Mutagenic activity in Salmonella Typhimurium by Ames test; format: toxicity, organism-based; conditions: salmonella enterica subsp. enterica serovar typhimurium
[35] = system: Rattus norvegicus; test: Toxicity in rat assessed as adverse effects at 90 mg/kg, po qd for 4 days; format: organism-based; design: dose 90 mg/kg, route oral; conditions: in vivo, 96 h
Outline: (§9)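 Male rats dosed once daily for 4 days by oral gavage with suspensions in aqueous CMC at 30, 90 and 300 mg/kg. Adverse observations were recorded and histology examined.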

[36] = molecular target: Cytochrome P450 2D6 (Homo sapiens, UniProt P10635); test: Inhibition of CYP2D6; format: ADME
[37] = system: Mus musculus; test: Antifibrotic activity in bleomycin-induced C57B1/6 mouse model assessed as reduction in lung fibrosis score compound po bid administered 2 hrs prior bleomycin induction for 13 days; format: functional, organism-based; outline: as §7
[38] = Lipophilicity, log D of the compound; format: physicochemical; conditions: octanol/water
[39] = molecular target: Cytochrome P450 3A4 (Homo sapiens, UniProt P08684); test: Inhibition of CYP3A4; format: ADME
[40] = system: Mus musculus; test: Antifibrotic activity in bleomycin-induced C57B1/6 mouse model assessed as inhibition of monocytes in bronchoalveolar lavage at 25 to 150 mg/kg, po bid administered 2 hrs prior bleomycin induction for 13 days; format: functional, organism-based; conditions: Lung; outline: as §7
[41] = molecular target: Mitogen-activated protein kinase 3 (Homo sapiens, UniProt P27361); test: Inhibition of ERK1
[42] = system: Mus musculus; test: Antifibrotic activity in bleomycin-induced C57B1/6 mouse model assessed as reduction in lung fibrosis score at 25 to 150 mg/kg, po bid administered 2 hrs prior bleomycin induction for 13 days; format: functional; design: scale not given: the % may be the effect or the level left; conditions: dose mg/kg 25-150; outline: as §7
[43] = Dissociation constant, pKa of the compound; format: physicochemical
[44] = system: Mus musculus; test: Antifibrotic activity in bleomycin-induced C57B1/6 mouse model assessed as inhibition of white blood cells in bronchoalveolar lavage at 25 to 150 mg/kg, po bid administered 2 hrs prior bleomycin induction for 13 days; format: functional, organism-based; conditions: Lung; outline: as §7
[45] = system: Canis familiaris; test: as §5; format: ADME, organism-based, Canis lupus familiaris, Plasma; design: dose 10 mg/kg, route oral; conditions: in vivo; outline: as §1
[46] = Solubility in simulated intestinal fluid; format: physicochemical
[47] = system: Canis familiaris; test: as §6; format: ADME, organism-based, Canis lupus familiaris, Plasma; design: dose 1 mg/kg, route intravenous; conditions: in vivo
[48] = system: Rattus norvegicus; test: Antiinflammatory activity in CD rat assessed as inhibition of LPS-stimulated TNFalpha production at 30 mg/kg, po administered 1 hr prior LPS challenge measured after 90 mins by ELISA; format: functional; outline: as §8
[49] = system: Rattus norvegicus; test: Toxicity in rat assessed as histological changes at 90 mg/kg, po qd for 4 days; format: organism-based; design: dose 90 mg/kg, route oral; conditions: in vivo, 96 h; outline: as §9

Mitogen-activated protein kinase 8, sequence (P45983 whole entry): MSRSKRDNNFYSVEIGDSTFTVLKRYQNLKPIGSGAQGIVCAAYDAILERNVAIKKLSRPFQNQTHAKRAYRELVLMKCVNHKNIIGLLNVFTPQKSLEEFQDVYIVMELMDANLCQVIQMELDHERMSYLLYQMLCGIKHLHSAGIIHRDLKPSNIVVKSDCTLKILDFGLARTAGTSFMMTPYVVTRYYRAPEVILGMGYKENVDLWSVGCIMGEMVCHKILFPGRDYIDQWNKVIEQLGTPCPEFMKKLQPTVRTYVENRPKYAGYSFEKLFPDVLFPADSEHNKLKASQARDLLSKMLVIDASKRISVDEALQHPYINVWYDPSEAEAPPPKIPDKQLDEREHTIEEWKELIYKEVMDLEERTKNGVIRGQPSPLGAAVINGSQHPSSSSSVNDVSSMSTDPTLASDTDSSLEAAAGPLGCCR
Mitogen-activated protein kinase 14, sequence (Q16539 whole entry): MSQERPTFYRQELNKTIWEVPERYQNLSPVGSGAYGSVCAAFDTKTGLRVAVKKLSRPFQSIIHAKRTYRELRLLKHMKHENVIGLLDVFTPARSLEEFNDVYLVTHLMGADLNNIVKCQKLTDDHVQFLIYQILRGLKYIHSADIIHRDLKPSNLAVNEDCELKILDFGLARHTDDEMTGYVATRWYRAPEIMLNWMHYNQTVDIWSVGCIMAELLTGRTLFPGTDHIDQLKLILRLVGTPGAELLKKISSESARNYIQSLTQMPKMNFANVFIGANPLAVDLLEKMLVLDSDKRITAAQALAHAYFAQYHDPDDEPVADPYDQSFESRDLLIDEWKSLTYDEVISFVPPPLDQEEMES
Cytochrome P450 2D6, sequence (P10635 whole entry): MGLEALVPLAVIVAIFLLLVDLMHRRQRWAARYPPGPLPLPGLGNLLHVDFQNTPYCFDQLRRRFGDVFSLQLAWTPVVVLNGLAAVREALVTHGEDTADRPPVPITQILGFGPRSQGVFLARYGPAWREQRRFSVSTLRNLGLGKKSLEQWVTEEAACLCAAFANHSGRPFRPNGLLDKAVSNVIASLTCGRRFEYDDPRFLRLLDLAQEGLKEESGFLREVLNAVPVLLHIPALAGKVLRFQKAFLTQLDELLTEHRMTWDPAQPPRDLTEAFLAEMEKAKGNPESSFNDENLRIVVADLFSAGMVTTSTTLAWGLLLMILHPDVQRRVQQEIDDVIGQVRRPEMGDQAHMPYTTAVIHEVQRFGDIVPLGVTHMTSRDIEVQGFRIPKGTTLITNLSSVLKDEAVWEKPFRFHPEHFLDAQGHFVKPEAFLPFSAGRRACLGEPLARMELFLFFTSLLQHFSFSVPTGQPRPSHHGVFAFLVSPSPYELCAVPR
Mitogen-activated protein kinase 10, sequence (P53779 whole entry): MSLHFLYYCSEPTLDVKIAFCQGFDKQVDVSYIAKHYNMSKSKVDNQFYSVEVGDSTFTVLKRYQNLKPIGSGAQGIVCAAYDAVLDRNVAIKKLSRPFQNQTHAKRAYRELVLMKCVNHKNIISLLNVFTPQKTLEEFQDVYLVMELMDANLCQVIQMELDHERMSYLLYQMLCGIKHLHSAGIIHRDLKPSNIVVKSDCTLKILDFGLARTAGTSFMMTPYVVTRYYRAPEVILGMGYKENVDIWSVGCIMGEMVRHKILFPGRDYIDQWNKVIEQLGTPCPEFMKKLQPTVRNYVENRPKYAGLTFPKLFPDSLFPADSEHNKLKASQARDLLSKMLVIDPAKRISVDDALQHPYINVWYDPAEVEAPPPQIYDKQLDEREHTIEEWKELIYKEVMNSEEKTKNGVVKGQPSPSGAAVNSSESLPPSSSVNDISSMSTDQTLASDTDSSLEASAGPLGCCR
Cytochrome P450 3A4, sequence (P08684 whole entry): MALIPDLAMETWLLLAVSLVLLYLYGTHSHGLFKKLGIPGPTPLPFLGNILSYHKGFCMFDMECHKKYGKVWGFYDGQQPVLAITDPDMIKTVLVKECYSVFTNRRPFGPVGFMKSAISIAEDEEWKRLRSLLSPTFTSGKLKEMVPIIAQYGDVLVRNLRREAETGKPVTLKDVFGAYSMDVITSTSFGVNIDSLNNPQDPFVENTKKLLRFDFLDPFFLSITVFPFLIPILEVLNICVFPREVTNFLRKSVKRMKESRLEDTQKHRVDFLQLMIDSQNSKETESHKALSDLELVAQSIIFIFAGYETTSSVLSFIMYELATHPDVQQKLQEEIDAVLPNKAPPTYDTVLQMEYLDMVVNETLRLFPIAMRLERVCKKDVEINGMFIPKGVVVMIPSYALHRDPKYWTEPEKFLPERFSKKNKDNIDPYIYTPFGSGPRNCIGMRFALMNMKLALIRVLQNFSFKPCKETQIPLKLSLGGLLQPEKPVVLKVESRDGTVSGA
Mitogen-activated protein kinase 3, sequence (P27361 whole entry): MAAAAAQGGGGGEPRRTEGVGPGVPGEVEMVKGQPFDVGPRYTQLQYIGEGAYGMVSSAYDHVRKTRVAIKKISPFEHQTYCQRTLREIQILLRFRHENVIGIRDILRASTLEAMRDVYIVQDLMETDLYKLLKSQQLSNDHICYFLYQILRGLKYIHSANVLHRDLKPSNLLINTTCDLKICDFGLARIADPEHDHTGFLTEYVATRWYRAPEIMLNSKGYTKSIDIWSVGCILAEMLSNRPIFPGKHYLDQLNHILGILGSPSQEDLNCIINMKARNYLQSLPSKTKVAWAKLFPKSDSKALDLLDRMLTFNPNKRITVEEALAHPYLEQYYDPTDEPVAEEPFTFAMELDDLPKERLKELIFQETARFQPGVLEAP
Mitogen-activated protein kinase 9, sequence (P45984 whole entry): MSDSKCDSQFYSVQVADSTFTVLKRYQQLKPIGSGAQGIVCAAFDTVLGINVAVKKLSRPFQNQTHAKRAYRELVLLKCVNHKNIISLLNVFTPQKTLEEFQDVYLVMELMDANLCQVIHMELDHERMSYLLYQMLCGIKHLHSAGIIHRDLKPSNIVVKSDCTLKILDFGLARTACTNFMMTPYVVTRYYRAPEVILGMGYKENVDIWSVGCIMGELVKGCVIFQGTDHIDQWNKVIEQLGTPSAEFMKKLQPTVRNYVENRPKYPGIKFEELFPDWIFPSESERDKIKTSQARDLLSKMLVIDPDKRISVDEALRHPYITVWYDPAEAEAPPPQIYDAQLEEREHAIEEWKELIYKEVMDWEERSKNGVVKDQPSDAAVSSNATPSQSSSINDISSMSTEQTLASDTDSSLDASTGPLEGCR

CCO[C@H]1CC[C@H](Nc2ncc3nc(Nc4ccc(F)cc4F)n(C4CCOCC4)c3n2)CC1
IC50 [1]: > 3 µM
IC50 [2]: 0.54 µM
IC50 [3]: 1.6 µM

CNC(=O)[C@H]1CC[C@H](Nc2ncc3nc(Nc4c(F)cc(F)cc4F)n([C@H]4CCOC4)c3n2)CC1
bioavailability [4]: 48%
bioavailability [5]: 24%
Cmax [6]: 1.2 µM
Vd [7]: 1.4 L/kg
bioavailability [8]: 33%
Vd [9]: 2.5 L/kg
Vd [10]: 0.8 L/kg
IC50 [1]: 4.2 µM
Tmax [11]: 0.7 h
IC50 [12]: 0.007 µM
IC50 [13]: 0.01 µM
MRT [14]: 1 h
Cmax [15]: 11 µM
IC50 [2]: 0.051 µM
MRT [16]: 1.1 h
AUC [17]: 1.8 µM·h
MRT [18]: 1.8 h
clearance [19]: 7.1 mL/min/kg
clearance [20]: 24 mL/min/kg
Tmax [21]: 0.83 h
clearance [22]: 39 mL/min/kg
AUC [23]: 23 µM·h
IC50 [3]: 0.091 µM
Tmax [24]: 0.67 h
AUC [25]: 4.7 µM·h
AUC [26]: 3.3 µM·h
bioavailability [27]: 33%
AUC [28]: 1.4 µM·h
Cmax [29]: 0.86 µM
AUC [30]: 2.9 µM·h

CC(C)(O)[C@H]1CC[C@H](Nc2ncc3nc(Nc4ccc(F)cc4F)n(C4CCCC4)c3n2)CC1
IC50 [1]: 0.29 µM
IC50 [2]: 0.17 µM
IC50 [3]: 1.8 µM

O[C@H]1CC[C@H](Nc2ncc3nc(Nc4c(F)cc(F)cc4F)n([C@H]4CCOC4)c3n2)CC1 [TANZISERTIB]
bioavailability [4]: 77%
inhibition [31]: Active
F [32]: 27%
Cmax [6]: 0.7 µM
Vd [7]: 1.5 L/kg
bioavailability [8]: 30%
Vd [9]: 1.7 L/kg
inhibition in vivo at 10 mg/kg [33]: 23%
Vd [10]: 1.6 L/kg
Activity [34]: Non-toxic
IC50 [1]: 3.4 µM
Activity [35]: Non-toxic
inhibition (INH) [36]: Not Active
Tmax [11]: 1.5 h
MRT [14]: 7.3 h
Cmax [15]: 11 µM
MRT [16]: 0.7 h
Activity [37]: Dose-dependent effect
AUC [17]: 1.9 µM·h
MRT [18]: 10 h
clearance [19]: 2.9 mL/min/kg
clearance [20]: 3.4 mL/min/kg
logD [38]: 1.93
Tmax [21]: 1.3 h
inhibition (INH) [39]: Not Active
clearance [22]: 39 mL/min/kg
inhibition [40]: Active
IC50 [41]: 0.48 µM
AUC [23]: 100 µM·h
Activity [42]: 18%
pKa [43]: 5.47
Tmax [24]: 2.5 h
inhibition [44]: Active
AUC [25]: 13 µM·h
AUC [45]: 86 µM·h
solubility [46]: 780 µg/mL (≈ 1740 µM)
bioavailability [27]: 30%
AUC [47]: 11 µM·h
Cmax [29]: 7.2 µM
AUC [30]: 3.1 µM·h
inhibition in vivo at 30 mg/kg [48]: 77%
Activity [49]: Non-toxic
